CRFBP-R2 block – antagonists of CRF-binding protein/CRF-R2 receptor complex | 350,000 tested, 0.59% active | HEK293 CRF-R2/CRF-BP, CRF-induced calcium fluorescence | AID 588475 | inhibition, % at 11.8 µM;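 active = inhibition of the ligand-induced calcium signal above about 50% at the single tested concentration, limit read from the data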
CRFR2-BP ag – CRF-BP/CRF-R2 complex agonism; HEK293 CRF-R2/CRF-BP, calcium dye fluorescence (FLIPR); percent of saturating CRF peptide response; activation, % at 13.2 µM; 350,000 tested, 0.46% active; AID 588473;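 active = activation of at least 50%, plus an integration ratio under a set limit after plate pattern correction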;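 also: plate controls were neutral control wells without compound for no effect and CRF at EC100 for full effect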
TRPML3 agonist – human mucolipin-3 channel agonism. HEK293 TRPML3-YFP, Fluo-8 calcium fluorescence; 100% = the carbachol control signal. activation, % at 3 µM. 220,000 tested, 0.29% active. Q8TDD5;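 active = activation above its plate's cutoff, the mean activation of the plate's test wells plus 3 SD, cut at about 12% in these data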;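 also: 0% = DMSO only wells and 100% = carbachol wells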
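Test system – HEK293 line with stable expression of human TRPML3-YFP channel · Control set – carbachol 87 µM final as high control (100%), DMSO as low control (0%) · Signal – Fluo-8 calcium dye fluorescence, ex 470-495, em 515-575 nm · Incubation – 1-h 37 °C dye load, 5-s basal, 120-s post-compound reads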
GPR7 antag – blocks human GPR7 receptor signaling. inhibition, % at 4.4 µM. AID 1861. 290,000 tested, 1.1% active. P48145. GPR7-expressing cells, fluorescence antagonist assay; in the data active = inhibition above about 16%, passing the limit was not always enough;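 also: cells stimulated with the agonist NPW; 0% = agonist with vehicle and 100% = vehicle without agonist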
Target sequence (P48145 whole entry, looked up): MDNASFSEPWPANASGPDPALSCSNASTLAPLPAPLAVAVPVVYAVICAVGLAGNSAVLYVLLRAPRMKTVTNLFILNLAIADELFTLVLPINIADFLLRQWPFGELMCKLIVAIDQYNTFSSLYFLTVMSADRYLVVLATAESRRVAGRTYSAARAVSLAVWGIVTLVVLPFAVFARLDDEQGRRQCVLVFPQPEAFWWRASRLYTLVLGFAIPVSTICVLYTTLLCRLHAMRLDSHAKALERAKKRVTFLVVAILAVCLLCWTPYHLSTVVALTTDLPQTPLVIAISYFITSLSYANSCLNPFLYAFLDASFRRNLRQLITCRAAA
zfTRPN1 agonist – agonists of zebrafish TRPN1 channel | HEK293 zebrafish TRPN1-YFP, Fluo-8 calcium fluorescence; 100% = response to 87 µM carbachol | 220,000 tested, 0.18% active | AID 1424 | activation, % at 3 µM;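 active = activation above its plate's cutoff, the mean activation of test wells on that plate plus 3 SD, cut at about 19% in these data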;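 also: 0% = DMSO alone and 100% = 87 µM carbachol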
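Assay system: Zebrafish TRPN1-YFP in HEK293 cells | Incubation: Dye loading 1 h at 37 °C, then 30 min room temperature | Measured by: Kinetic Fluo-8 fluorescence, ex 470-495, em 515-575 nm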
Active calls of the source: *; . = no result shown. Rows were chosen to be rich in hits. Some 2% of all compounds tested hit in one or more screens of this group.

SMILES	CRFBP-R2 block	CRFR2-BP ag	TRPML3 agonist	GPR7 antag	zfTRPN1 agonist
CCC(C)c1ccc(OCc2ccc(C(=O)O)o2)cc1 (configuration not stated)	8	-1	.	-7	.
O=C(CSc1nnnn1C1CC2CCC1C2)Nc1ccnc2ccccc12 (configuration not stated)	-8	-2	5	23*	13
O=[N+]([O-])c1cccc(COc2ccc(CN3CCOCC3)cc2)c1	82*	-2	.	.	.
CC(Sc1nnc(-c2ccco2)n1N)C(=O)NCc1ccc2c(c1)OCO2 (configuration not stated)	5	-1	.	.	.
CC(=O)c1ccccc1OCC(O)Cn1ccnc1 (configuration not stated)	23	-2	.	-3	.
COc1ccc(C(=O)/C(C#N)=N/Nc2ccc([N+](=O)[O-])cc2)cc1	71*	23	5	0	11
Cc1ccc(S(=O)(=O)N2CCC(=O)N(C(COCc3cccc(C)c3)Cc3ccccc3)CC2)cc1 (configuration not stated)	-16	14	6	-4	13
CCc1cc(C(=O)Nc2cc(Cl)ccc2N2CCN(C)CC2)sc1C	-19	4	.	.	.
COc1ccc(C(=O)OCn2nnc3ccccc3c2=O)cc1[N+](=O)[O-]	0	6	1	-11	1
COc1ccc(C(NC(=O)c2c(F)c(F)c(F)c(F)c2F)c2ccccc2)cc1 (configuration not stated)	31	0	0	31*	-2
O=C(CCN1C(=O)c2ccccc2C1=O)Nc1ccccc1C(F)(F)F	10	-2	.	-4	.
NC(=O)c1ccsc1NC(=O)COC(=O)Cc1c[nH]c2ccccc12	-11	0	.	.	.
COc1ccccc1CCC(=O)Nc1ccc(S(=O)(=O)Nc2nccs2)cc1	-4	-1	.	.	.
COCCn1c(C)cc(C(=O)COC(=O)c2cc3c(s2)CCC3)c1C	64*	-1	0	5	2
COc1ccc(C(C)NC(=O)c2ccccc2Br)cc1OC (configuration not stated)	-6	0	0	-7	-2
COc1cccc(NC(=O)c2cccc(C(=O)Nc3cccc(OC)c3)n2)c1	-19	2	.	-7	.
Cn1c(Cc2ccccc2)nnc1SCC(=O)c1ccc(Br)s1	-7	-1	38*	-8	0
Cc1cc(C(=O)CSc2nc(N)cc(=O)[nH]2)c(C)n1CC1CCCO1 (configuration not stated)	-11	-2	.	.	.
CN(C)S(=O)(=O)c1cc(NC(=O)COC(=O)Cc2ccc(Cl)cc2Cl)ccc1Cl	-3	-2	-1	-2	-2
COC(=O)CN1C(=O)S/C(=C/c2ccc(N3CCCCC3)o2)C1=O	-30	57*	1	8	1
Cc1ccc(N2CC(C(=O)N3CCC(C(=O)Nc4nnc(C(C)C)s4)CC3)CC2=O)cc1 (configuration not stated)	3	-1	.	5	.
CCOC(=O)c1c(S(=O)(=O)NCC(=O)Nc2cc(C)ccn2)c(C)n(C)c1C	18	2	.	9	.
N#Cc1ccsc1NC(=O)c1cccc([N+](=O)[O-])c1	63*	66*	2	-8	4
CC[C@]12C(=O)N(C)C[C@H]([C@@H]3C(=O)N(Cc4ccccc4)C(=O)[C@@H]31)N2C(=O)c1ccccc1	-6	0	.	.	.
COc1ccc(C2CC(c3ccccc3)=NN2C(=O)COC(=O)c2cc(S(=O)(=O)N3CCOCC3)ccc2F)cc1 (configuration not stated)	-6	1	-1	21*	-1
SMILES	CRFBP-R2 block	CRFR2-BP ag	TRPML3 agonist	GPR7 antag	zfTRPN1 agonist
COc1cccc(OC)c1OCCCc1c(C)n[nH]c1C	7	0	0	16*	0
COc1ccc(N=Nc2nc3ccc(Br)cc3n2C)cc1	-14	33	30*	17	39*
O=C(COC(=O)c1ccncc1)Nc1cc(S(=O)(=O)N2CCOCC2)ccc1Cl	67*	-2	.	.	.
Cc1cccc(C(=O)Nc2sc(-c3ccccc3)cc2C(=O)O)c1	58*	-5	0	-9	-1
Cc1ccc(C(=O)NCCNC(=O)c2ccc(F)cc2)cn1	-53	80*	.	-8	.
Cc1ccc(S(=O)(=O)N2CCN(C(=O)CN(Cc3ccco3)Cc3cccs3)CC2)cc1	7	1	.	.	.
CC(=O)c1cccc(NC(=O)/C(=C\c2cccnc2)NC(=O)c2ccc(C)cc2)c1	-8	1	.	-7	.
COc1ccc2[nH]c3c(c2c1)CCN1C(=O)C(CC(=O)NCCc2ccccn2)C[C@H](C(=O)N(C(C)C)C(C)C)[C@@]31C (some centres not stated)	70*	-4	.	.	.
CCOC(=O)c1nnn(CC(=O)N2N=C(c3ccccc3)CC2c2ccccc2)c1C(=O)OCC (configuration not stated)	71*	-1	0	-3	0
N#C/C(=C\c1ccc(N2CCOCC2)o1)c1ccccc1	35	6	0	3	0
CCC(Oc1ccccc1F)C(=O)NCCCn1ccnc1 (configuration not stated)	18	0	.	-6	.
Cc1ccccc1Oc1cc(-n2ncc(Cl)c(Cl)c2=O)ncn1	65*	-1	0	-6	-2
O=C(CS(=O)c1ccc(C(F)(F)F)cc1[N+](=O)[O-])Oc1ccccc1 (configuration not stated)	-18	-1	1	14	-1
CCN(CC)c1ccc(/C=C2\C(=N)N3N=C(CC(=O)N4CCOCC4)SC3=NC2=O)cc1	-57	109*	.	2	.
CC(Oc1cccc(Cl)c1)C(=O)NNC(=O)c1cccnc1 (configuration not stated)	68*	4	.	.	.
CCN(CC(=O)Nc1ccc(NC(C)=O)cc1)C(=O)c1ccc(=O)n(C)n1	98*	0	.	.	.
O=C(NNC(=S)NC(=O)c1cccc([N+](=O)[O-])c1)c1ccc(Br)cc1	-69	122*	.	-5	.
NNC(=O)C1SCCN1S(=O)(=O)c1ccc(Cl)cc1 (configuration not stated)	-6	1	.	.	.
Cc1onc(-c2ccccc2Cl)c1C(=O)Nc1ccc(-c2cn3cccnc3n2)cc1	22	-2	1	-8	2
Cc1cc([N+](=O)[O-])c2ccccc2c1NS(=O)(=O)c1ccccc1	119*	-1	.	.	.
CC(=O)c1ccc2c(c1)c(C#N)c1ccccc1[n+]2[O-]	-61	101*	.	-19	.
COc1cccc(-c2ccc3nnc(SCC(=O)N4CCOCC4)n3n2)c1	-1	0	.	.	.
CCCCCn1c(=O)[nH]c2cc(C(=O)NCCc3ccc(OC)c(OC)c3)ccc2c1=O	26	0	0	5	-1
O=C(c1ccc2snnc2c1)N1CCN(c2ccccc2)CC1	-2	-2	1	10	1
O=S(=O)(/C(=C/c1ccc(C(F)(F)F)cc1)c1nc2ccccc2[nH]1)c1ccccc1	-129	-4	2	26*	0
O=C(c1ccccc1)N1CCN(C(=O)c2ccc3c(c2)OCO3)CC1	-1	-1	.	7	.

Compound activity: PubChem BioAssay, several laboratories
